Measured values gathered from unrelated publications.
Lines come from different studies, so protocols differ.
Target: Dual specificity protein kinase CLK2 (CLK2, Homo sapiens, UniProt P49760)

Compound	effect on	action	technique	concentration	quantity	result
CN1CC(Oc2cnc(C#N)cc2-c2ccn3nc(NC(=O)C4CC4)cc3c2)C1	enzyme activity	inhibitor		1 µM	inhibition	1%
Cn1cncc1C1=CN(c2ncnc3[nH]cnc23)CCS1	enzyme activity	inhibitor	radiometric	2 µM	inhibition	97.8%
CC1(C)NC(=O)c2[nH]c3c(Cl)c(Cl)ccc3c2C1C#N (stereo not drawn)	thermal stability		DSF	10 µM	ΔTm	2.7 °C
N#CCCc1ccc2c(c1)-c1[nH]c3ccc([N+](=O)[O-])cc3c1CC(=O)N2	cell-free assay			0.5 µM	remaining signal	104%
CC/C(=N\NC(=O)NCc1cccc(O)c1)c1ccc(O)c(C)c1O	enzyme activity	inhibitor		0.1 µM	inhibition	1.6%
CN([C@@H]1CCc2c(CC(=O)O)c3cc(S(C)(=O)=O)ccc3n2C1)S(=O)(=O)c1ccc(F)cc1	cell-free assay		competition with immobilised ligand	1 µM	remaining binding	100%
Cc1ccc(C(=O)Nc2ccc(CN3CCN(C)CC3)c(C(F)(F)F)c2)cc1C#Cc1cnc2cccnn12	enzyme activity	inhibitor		23.5 nM	remaining activity	94%
Cn1c2c(Cl)c(Cl)ccc2c2cc(N)[nH]c(=O)c21	thermal stability		DSF	10 µM	ΔTm	1.3 °C
Cn1c(=O)n(-c2ccc(C(C)(C)C#N)cc2)c2c3cc(-c4cnc5ccccc5c4)ccc3ncc21	enzyme activity	inhibitor		10 µM	remaining activity	53%
COc1cc(-c2cn(C3CCc4c(F)cccc4N(CC(F)(F)F)C3=O)nn2)ccc1-n1cnc(C)c1 (stereo not drawn)	cell-free assay		competition with immobilised ligand	1 µM	remaining binding	100%
Nc1ncnc2occ(-c3ccc(NC(=O)Nc4cc(C(F)(F)F)ccc4F)cc3)c12	cell-free assay	inhibitor		20 µM	remaining signal	23%
COc1cc(Nc2cnc(C#N)c(O[C@H](C)CN(C)C)n2)ncc1-c1cnn(C)c1	enzyme activity	inhibitor	radiometric	1 µM	remaining activity	95%
O=C1NC(=O)c2cc(Nc3ccc(F)cc3)c(Nc3ccc(F)cc3)cc21	cell-free assay			0.5 µM	remaining signal	88.1%
CCCOc1ccc([C@@H]2[C@@H](C(=O)O)[C@H](c3ccc4c(c3)OCO4)CN2CC(=O)Nc2c(CC)cccc2CC)cc1	cell-free assay		competition with immobilised ligand	1 µM	remaining binding	100%
CC(C)(C)c1nc(-c2cccc(NS(=O)(=O)c3c(F)cccc3F)c2F)c(-c2ccnc(N)n2)s1	enzyme activity	inhibitor	radiometric	1 µM	remaining activity	98%
Cn1c2c(Cl)c(Cl)ccc2c2cn[nH]c(=O)c21	thermal stability		DSF	10 µM	ΔTm	2 °C
Cn1cnc(Br)c1C1=CN(c2ncnc3[nH]cnc23)CCS1	enzyme activity	inhibitor	radiometric	2 µM	inhibition	97.2%
CC(C)CC(=O)N1CCc2nc(-c3ccc(Br)cc3)nc(N(C)Cc3ccccc3)c2C1	cell-free assay		competition with immobilised ligand	0.1 µM	remaining binding	100%

Compound	effect on	action	technique	concentration	quantity	result
c1ccc(CNc2nc(N3CCOc4ccccc43)nc3c2CCCC3)cc1	target engagement in cells	inhibitor	chemoproteomics	20 mM	inhibition	-5.9%
COc1ccc2c(O[C@@H]3C[C@H]4C(=O)N[C@]5(C(=O)O)CC5/C=C\CCCCC[C@H](NC(=O)OC5CCCC5)C(=O)N4C3)cc(-c3csc(NC(=O)C(C)C)n3)nc2c1C (stereo partly drawn)	cell-free assay		competition with immobilised ligand	1 µM	remaining binding	100%
FC(F)(F)Oc1cccc(-c2cnc3ccc(-c4ccncc4)nn23)c1	enzyme activity	inhibitor	radiometric	1 µM	activity vs control	0.675%
CS(=O)(=O)Nc1cccc(-c2csc(NC(=O)CSc3nc4nccnc4c(=O)n3CCc3ccccc3)n2)c1	enzyme activity	inhibitor		10 µM	inhibition	11%
CS(=O)(=O)NCC[C@H](NC(=O)c1cncc2c1cnn2-c1ccc(F)cc1)c1ccnc(S(C)(=O)=O)c1	cell-free assay		competition with immobilised ligand	1 µM	remaining binding	100%
CN1CCC2(CC1)NC(=O)c1c(c3ccc(Cl)c(Cl)c3n1C)C2C#N (racemic)	thermal stability		DSF	10 µM	ΔTm	1.9 °C
O=C(Nc1cnn(-c2csc(C(=O)NC3COC3)c2)c1)Nc1c(F)cccc1Cl	enzyme activity	inhibitor		5 µM	remaining activity	109%
O=C(NCc1ncc(C(F)(F)F)cc1Cl)c1ccc2c(c1)C1(CCS(=O)(=O)CC1)[C@H](C1CC1)N2S(=O)(=O)c1ccc(F)cc1	cell-free assay		competition with immobilised ligand	1 µM	remaining binding	100%
Oc1cccc(-c2nc(N3CCOCC3)c3oc4ncccc4c3n2)c1	enzyme activity	inhibitor		10 µM	remaining activity	25%
COc1cc2ncnc(Nc3ccc(Oc4ccccc4)cc3C)c2cc1OC	enzyme activity	inhibitor		1 µM	inhibition	0%
Cc1ccc(NC(=O)c2ccc(CN3CCN(C)CC3)cc2)cc1Nc1nc(-c2cccnc2)cs1	cell-free assay			0.5 µM	remaining signal	86%
CCCS(=O)(=O)Nc1ccc(F)c(C(=O)c2c[nH]c3ncc(-c4ccc(Cl)cc4)cc23)c1F	enzyme activity	inhibitor		1 µM	inhibition	< 10%
COc1ccc2cc(OCC3(C(=O)O)CN(C(=O)c4ccc(F)cc4)C3)ccc2c1	cell-free assay		competition with immobilised ligand	1 µM	remaining binding	100%
C#Cc1cccc(Nc2ncnc3cc(OCCOC)c(OCCOC)cc23)c1	cell-free assay			0.5 µM	remaining signal	93.4%
CN(C)C1CCN(CC#Cc2nn(C3CCCC3)c3nc(NCc4ccccc4)ncc23)C1 (stereo not drawn)	enzyme activity	inhibitor	FRET	1 µM	inhibition	11%
CCCCNc1ncc2c(-c3ccc(F)cc3)nn(C[C@H]3CC[C@H](N)CC3)c2n1	target engagement in cells	inhibitor	chemoproteomics	20 mM	inhibition	46.4%
CCCOc1ccc(OC)c(F)c1C(=O)c1ccc(C(=O)N[C@@H]2CNC[C@H]2NC(=O)c2ccc3[nH]ncc3c2)cc1	enzyme activity	inhibitor		10 µM	remaining activity	36%
Cn1c2c(c3ccc(Cl)c(Cl)c31)C(C#N)C1(CCN(C(=O)OC(C)(C)C)CC1)NC2=O (racemic)	thermal stability		DSF	10 µM	ΔTm	-0.3 °C
